# Data taken from ChEMBL document CHEMBL3352043, “Discovery of small-molecule inhibitors selectively targeting the DNA-binding domain of the human androgen receptor” (J Med Chem, 2014).
# Substitutions are numbered along the chain they refer to. The source made the active and inactive calls. No cut-off for these calls is given here.
# Legend:
# [1] = test system: T1, Androgen receptor (Homo sapiens), P10275 [Y594D]; test: Inhibition of human androgen receptor Y594D mutant expressed in human PC3 cells assessed as inhibition of transcription activity after 24 hrs by luciferase reporter gene assay; format: cell-based; details: PC-3
# T1 sequence (whole entry): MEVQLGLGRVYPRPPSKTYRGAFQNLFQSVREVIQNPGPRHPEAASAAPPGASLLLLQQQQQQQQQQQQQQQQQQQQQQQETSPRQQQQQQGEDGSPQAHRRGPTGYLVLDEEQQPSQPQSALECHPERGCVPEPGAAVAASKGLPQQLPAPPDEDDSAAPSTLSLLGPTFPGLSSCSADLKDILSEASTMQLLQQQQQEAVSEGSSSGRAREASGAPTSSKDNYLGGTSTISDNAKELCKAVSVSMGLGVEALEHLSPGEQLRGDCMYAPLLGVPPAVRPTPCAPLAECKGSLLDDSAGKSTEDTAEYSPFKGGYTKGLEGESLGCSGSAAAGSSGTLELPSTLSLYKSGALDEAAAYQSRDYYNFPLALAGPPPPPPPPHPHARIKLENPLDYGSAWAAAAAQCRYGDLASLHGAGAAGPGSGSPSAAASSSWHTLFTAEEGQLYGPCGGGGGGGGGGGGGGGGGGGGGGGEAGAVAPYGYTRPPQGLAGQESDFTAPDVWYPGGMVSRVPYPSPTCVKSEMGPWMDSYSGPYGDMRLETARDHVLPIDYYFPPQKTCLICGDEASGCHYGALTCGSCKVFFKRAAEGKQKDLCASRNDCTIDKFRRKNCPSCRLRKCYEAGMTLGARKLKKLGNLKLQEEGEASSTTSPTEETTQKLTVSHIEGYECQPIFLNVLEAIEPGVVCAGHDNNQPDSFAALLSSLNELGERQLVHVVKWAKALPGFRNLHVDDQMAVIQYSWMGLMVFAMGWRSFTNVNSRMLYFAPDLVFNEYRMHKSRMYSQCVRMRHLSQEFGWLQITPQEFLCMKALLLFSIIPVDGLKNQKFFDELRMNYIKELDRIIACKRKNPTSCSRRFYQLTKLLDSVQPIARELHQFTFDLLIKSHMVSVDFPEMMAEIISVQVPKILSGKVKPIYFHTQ
# Outline: (§1)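 PC3 cells were starved 5 days in RPMI 1640 with 5% charcoal-stripped serum and seeded at 5000 cells/well. After 24 h they were cotransfected with AR-V7 or hAR mutant plasmid plus 50 ng ARR3tk-luciferase. At 48 h post-transfection, compounds were added for 24 h with 0.1 nM R1881. Luminescence was read from passive-lysis-buffer lysates; mutant tests used 10 μM.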
# [2] = biological target: T2, Androgen receptor (Homo sapiens) (UniProt P10275); test: Binding affinity to biotinylated androgen receptor LBD (unknown origin) expressed in Escherichia coli BL21 by biolayer interferometry assay
# T2 sequence (whole entry): T1 sequence (whole entry) with D594Y
# [3] = biological target: T2, Androgen receptor (Homo sapiens); test: Inhibition of androgen receptor V7 (unknown origin) expressed in human PC3 cells assessed as inhibition of transcription activity after 24 hrs by luciferase reporter gene assay; format: cell-based; details: PC-3; outline: as §1
# [4] = biological target: T3, Estrogen receptor (Homo sapiens) (UniProt P03372); test: Inhibition of ERalpha (unknown origin) transcriptional activity at […]
# T3 sequence (whole entry): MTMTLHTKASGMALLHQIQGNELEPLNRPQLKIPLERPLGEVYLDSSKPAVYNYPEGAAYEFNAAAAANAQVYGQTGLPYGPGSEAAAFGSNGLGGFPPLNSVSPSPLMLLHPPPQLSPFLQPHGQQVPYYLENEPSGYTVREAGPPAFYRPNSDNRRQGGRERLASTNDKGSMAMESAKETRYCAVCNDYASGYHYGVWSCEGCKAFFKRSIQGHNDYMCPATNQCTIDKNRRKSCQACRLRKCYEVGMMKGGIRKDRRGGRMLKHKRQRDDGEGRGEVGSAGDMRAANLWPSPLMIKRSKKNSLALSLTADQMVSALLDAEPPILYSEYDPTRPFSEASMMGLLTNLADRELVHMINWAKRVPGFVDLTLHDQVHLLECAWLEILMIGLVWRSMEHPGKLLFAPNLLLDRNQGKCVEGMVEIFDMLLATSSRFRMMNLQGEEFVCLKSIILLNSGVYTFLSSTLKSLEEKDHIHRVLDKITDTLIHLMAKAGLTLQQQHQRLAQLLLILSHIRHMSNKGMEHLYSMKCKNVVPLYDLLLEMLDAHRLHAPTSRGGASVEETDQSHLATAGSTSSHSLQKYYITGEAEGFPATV
# Outline: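 MCF-7 cells stably carrying an ERE-luciferase reporter were stimulated with 1 nM estradiol and treated with compound. Luciferase luminescence was read from passive-lysis-buffer lysates.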
Structure (SMILES),inhibition [1],inhibition [2],inhibition [3],inhibition [4],Activity [2]
c1ccc(-c2csc(N3CCOCC3)n2)cc1,inactive,inactive,Dose-dependent effect,inactive,
Brc1ncn(-c2csc(N3CCOCC3)n2)c1Br,inactive,,Dose-dependent effect,inactive,inactive
